Bioassay records deposited in PubChem BioAssay by The Scripps Research Institute Molecular Screening Center.
HTRA1 inh = HTRA1 (human) protease inhibition; actives 0.5% (n = 340,000); Q92743; recombinant HTRA1, FP-rhodamine activity-based probe, fluorescence polarization; AID 504803; inhibition, % at 5.96 µM; in the data active means inhibition above about 36%;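 further: 0% = enzyme with DMSO and 100% = wells lacking enzyme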
ABHD4 inh = ABHD4 (mouse) inhibition, primary FP screen; purified mABHD4, FP-Rh probe fluorescence polarization; Q8VD66; actives 0.54% (n = 370,000); inhibition, % at 8.92 µM;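 active means inhibition exceeding the mean over every tested compound plus 3 SD, cut at about 30% in these data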;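 further: 0% = plate median of compound wells and 100% = S159A mutant with DMSO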
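Test system: mABHD4 protein; Read-out basis: % inhibition; Incubation: 45 min + 60 min at 25 °C; Repeats: single replicate; Technique: fluorescence polarization with parallel and perpendicular emission, 525/598 nm; Compound: 8.92 µM, single dose; Benchmarks: full inhibition S159A mutant plus DMSO, zero as sample-well median.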
SIAE inh = inhibitors of human sialic acid acetylesterase SIAE; actives 0.69% (n = 370,000); inhibition, % at 9.66 µM; SIAE FP-Rh probe binding, fluorescence polarization; Q9HAT2;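 active means inhibition above a cutoff: mean of compounds within the control limits plus 3 SD of those, cut at about 17% in these data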;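 further: 0% = plate median of compound wells and 100% = probe without SIAE protein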
Tn7 DDE FP = inhibitors of Tn7 peptide binding to human fibrin DD(E); AID 720508; FP displacement of FITC-Tn7 peptide from fibrin DD(E); 0% = median of compound wells per plate; actives 0.13% (n = 370,000); P02675; inhibition, % at 8.3 µM;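 active means inhibition above the mean of compounds falling within the control limits plus 3 SD of them, cut at about 14% in these data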;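 further: 0% = plate median of compound wells and 100% = 10 µM Aha-Tn7 peptide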
Target sequence (P02675 whole entry, looked up): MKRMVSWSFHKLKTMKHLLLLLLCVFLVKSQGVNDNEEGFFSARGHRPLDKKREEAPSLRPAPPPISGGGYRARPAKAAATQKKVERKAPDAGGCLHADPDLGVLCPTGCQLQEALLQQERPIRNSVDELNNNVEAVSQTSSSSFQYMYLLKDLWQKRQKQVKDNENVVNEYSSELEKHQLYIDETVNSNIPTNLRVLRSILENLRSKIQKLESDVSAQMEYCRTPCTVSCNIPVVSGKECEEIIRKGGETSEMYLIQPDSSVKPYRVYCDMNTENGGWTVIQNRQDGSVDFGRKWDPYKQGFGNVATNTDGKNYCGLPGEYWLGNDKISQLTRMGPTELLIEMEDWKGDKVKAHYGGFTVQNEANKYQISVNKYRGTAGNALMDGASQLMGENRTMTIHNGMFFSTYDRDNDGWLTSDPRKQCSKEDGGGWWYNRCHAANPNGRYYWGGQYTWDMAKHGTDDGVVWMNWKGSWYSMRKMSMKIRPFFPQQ
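Assay system: Fibrin-DD(E) protein isolated from polymerized human fibrin clots; read-out basis: percent inhibition; medium: Tris/NaCl/CaCl2 buffer, pH 7.8; signal: FP measurement; incubation: 10 min plus 3 h, room temperature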
TCR-CD3 inh = inhibitors of human TCR-CD3 interaction; TAMRA-labeled TCR probe fluorescence, biochemical; actives 0.37% (n = 360,000); inhibition, % at 9.4 µM; in the data active means inhibition above about 19%;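 further: recombinant mutant TCR 2C K166C tagged with TAMRA read by polarization; 0% = receptor in buffer alone and 100% = receptor with positive control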
Tn6 DDE FP = disrupts Tn6 cyclic peptide binding to fibrin D-Dimer-E complex | Fibrin DD(E) TRITC-Tn6 fluorescence polarization displacement | inhibition, % at 8.3 µM | actives 0.21% (n = 370,000) | AID 720509;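 active means inhibition above a per-campaign cutoff: mean of compounds within control limits plus 3 SD, cut at about 15% in these data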;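 further: 0% = median of all compound wells on the plate and 100% = blocking peptide control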
HTRA1 conf = HTRA1 (human) inhibition, confirmation. AID 540248. shares compounds with HTRA1 inh. actives 66% (n = 1,600). inhibition, % at 5.96 µM. recombinant HTRA1, FP-rhodamine activity-based probe, fluorescence polarization;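 active means mean inhibition over three repeats above a set limit taken from the earlier primary screen, cut at about 37% in these data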;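 further: 0% = HTRA1 with DMSO and 100% = wells lacking HTRA1; inhibitors block probe binding so polarization drops and inhibition rises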
The depositor's hits bear a star. The list is not random: actives were taken first. Their share in the collection is about 1.8%.

Screening O=C(NC1CC1)C1Nc2ccc(OC(F)(F)F)cc2C2C=CCC12 (configuration not stated) returned HTRA1 inh 48.3*, ABHD4 inh 28.0, SIAE inh 3.5, Tn7 DDE FP -4.7, TCR-CD3 inh -12.2, Tn6 DDE FP 1.8 and HTRA1 conf -2.7.
CC(=O)NC(Cc1ccc2c(c1)OCO2)C(=O)N1CCCC1 (configuration not stated) was read as ABHD4 inh -7.4, SIAE inh -2.1, Tn7 DDE FP 1.6 and Tn6 DDE FP 2.3.
`CCCCCn1nnnc1C1(C)Cn2nccc2C(=O)N1Cc1ccco1` (configuration not stated) gave ABHD4 inh -1.3, SIAE inh -2.3, Tn7 DDE FP -2.3 and Tn6 DDE FP -4.6.
Cc1cc(C)cc(-n2c(C)c3c(C)nnc(C)c3c2C)c1 was read as HTRA1 inh 40.2*, ABHD4 inh -5.5, SIAE inh 3.8, Tn7 DDE FP -6.9, TCR-CD3 inh 4.7, Tn6 DDE FP 1.5 and HTRA1 conf 12.4.
For O=C(CCCCCN1C(=O)C2C3C=CC(C3)C2C1=O)Nc1ccc2ncccc2c1 (configuration not stated) the results were ABHD4 inh 6.4, SIAE inh -1.7, Tn7 DDE FP -2.4 and Tn6 DDE FP 5.2.
For COc1ccc(C(C)=NNc2ccc([N+](=O)[O-])cc2S(=O)(=O)Nc2ccccc2C(=O)O)c(OC)c1 the results were HTRA1 inh -129.9, ABHD4 inh -2.9, SIAE inh -18.1, Tn7 DDE FP 6.7, TCR-CD3 inh -3.1 and Tn6 DDE FP 8.1.
CN(C(=O)CNC(=O)c1ccccc1OCC(=O)Nc1ccc(I)cc1)c1ccccc1 was read as ABHD4 inh -5.5, SIAE inh -1.3, Tn7 DDE FP -1.8 and Tn6 DDE FP 1.5.
For CN(C)c1ccc(C=c2c3ccccc3n3c2c2ccccc2[n+]3C)cc1 the results were HTRA1 inh 87.4*, ABHD4 inh 57.5*, SIAE inh 17.4*, Tn7 DDE FP 4.7, TCR-CD3 inh 30.7*, Tn6 DDE FP 3.5 and HTRA1 conf 89.6*.
For O=C(Nc1nc2ncccn2c1-c1ccc(F)c(F)c1)C1CC1 the results were ABHD4 inh -0.1, SIAE inh -1.9, Tn7 DDE FP -0.9 and Tn6 DDE FP -0.2.
Screening CCC(=O)NC(C)c1cc(Cl)c2cccnc2c1O (configuration not stated) returned HTRA1 inh 47.6*, ABHD4 inh -1.3, SIAE inh 7.8, Tn7 DDE FP -4.4, TCR-CD3 inh 4.0, Tn6 DDE FP 1.4 and HTRA1 conf 82.3*.
Screening COC(=O)[C@]12C[C@H](CC(=O)N3CCC(c4ccccc4)CC3)C(=O)N(CCc3ccc(OC)c(OC)c3)C1=C[C@H](C(C)C)O[C@@H]2C1CC1 returned ABHD4 inh 1.5, SIAE inh 1.7, Tn7 DDE FP -3.3 and Tn6 DDE FP 0.4.
For C[C@@H]1Cc2c(O)c(O)cc(O)c2C(=O)O1 the results were HTRA1 inh 10.9.
For Cc1ccc(CNc2ccc(N3CCOCC3)cc2)s1 the results were HTRA1 inh 36.4*, ABHD4 inh 27.2, SIAE inh 8.1, Tn7 DDE FP -8.5, TCR-CD3 inh 0.4, Tn6 DDE FP -6.8 and HTRA1 conf 3.1.
Cc1n[nH]c(=O)c2c(NC(=O)CSc3nc4ccccc4c(=O)n3CCCO)oc(C)c12 was read as HTRA1 inh 37.9*, ABHD4 inh -6.1, SIAE inh 3.5, Tn7 DDE FP 9.2, TCR-CD3 inh -6.0, Tn6 DDE FP 1.9 and HTRA1 conf -1.6.
Screening CC(=O)NC(C)c1cc(Cl)c2cccnc2c1O (configuration not stated) returned HTRA1 inh 41.0*, ABHD4 inh 3.7, SIAE inh 1.5, Tn7 DDE FP 7.0, TCR-CD3 inh -0.8, Tn6 DDE FP 1.9 and HTRA1 conf 51.5*.
For CCn1c(CSc2nccn2C)nc2cc(C(=O)O)ccc21 the results were HTRA1 inh 37.8* and HTRA1 conf 48.2*.
`Cc1nc(CNC(=O)CC2C(=O)NCCN2Cc2cccc(Oc3ccccc3)c2)cs1` (configuration not stated) gave HTRA1 inh 43.6*, ABHD4 inh -5.0, SIAE inh 6.6, Tn7 DDE FP -1.0, TCR-CD3 inh -4.9, Tn6 DDE FP -9.9 and HTRA1 conf -14.0.
`Cc1ccc(O)c(CNCCNCc2cc(C)ccc2O)c1` gave HTRA1 inh 37.8*, ABHD4 inh 13.4, SIAE inh 3.4, Tn7 DDE FP 1.7, TCR-CD3 inh 4.1, Tn6 DDE FP -4.0 and HTRA1 conf 52.7*.
O=C(COC(=O)c1ccc(Br)o1)NCCCc1ccccc1 was read as HTRA1 inh -4.9, ABHD4 inh 2.8, SIAE inh 0.5, Tn7 DDE FP -0.8, TCR-CD3 inh 6.9 and Tn6 DDE FP -7.8.
`COc1ccc(N(C(=O)c2ccco2)C(C(=O)NC2CCCC2)c2cccnc2)c(OC)c1` (configuration not stated) gave HTRA1 inh -3.0, ABHD4 inh -4.0, SIAE inh 2.2, Tn7 DDE FP 8.2, TCR-CD3 inh -2.0 and Tn6 DDE FP 6.0.
`CCC(C)Nc1nc(C)nc2c1nnn2Cc1ccccc1` (configuration not stated) gave ABHD4 inh 4.8, SIAE inh 4.0, Tn7 DDE FP -2.3 and Tn6 DDE FP 0.3.
`Cc1ccc(NC(=O)COC(=O)c2ccccc2F)cc1S(=O)(=O)N1CCCCC1` gave HTRA1 inh -14.9, ABHD4 inh -13.1, SIAE inh -11.0, Tn7 DDE FP 0.4, TCR-CD3 inh 8.9 and Tn6 DDE FP -0.5.
CN(C)c1ccc(NC(=O)Cn2cc3c(n2)CCCC3)cc1 was read as HTRA1 inh 43.7*, ABHD4 inh 4.9, SIAE inh 3.4, Tn7 DDE FP -1.1, TCR-CD3 inh -9.4, Tn6 DDE FP -9.8 and HTRA1 conf 59.4*.
`CC(=O)OC(C)C1C2=C(C(=O)CC1(C)O)C(=O)c1c(ccc(-c3ccc4c(c3O)C(=O)C3=C(C4=O)C(C(C)OC(C)=O)C(C)(O)CC3=O)c1O)C2=O` (configuration not stated) gave HTRA1 inh 47.8*, ABHD4 inh 47.3*, SIAE inh 0.9, Tn7 DDE FP 3.7, TCR-CD3 inh 0.0, Tn6 DDE FP -2.2 and HTRA1 conf 86.7*.
`CCC(=O)NC(c1ccc(C)cc1)c1cc(Cl)c2cccnc2c1O` (configuration not stated) gave HTRA1 inh 62.4* and HTRA1 conf 76.1*.
